Here are results for two compounds from ChEMBL document CHEMBL4673212, “Investigation of synergistic antimicrobial effects of the drug combinations of meropenem and 1,2-benzisoselenazol-3(2H)-one derivatives on carbapenem-resistant Enterobacteriaceae producing NDM-1” (Eur J Med Chem, 2018).

Data set [1] relates to HeLa. Description: Cytotoxicity against human HeLa cells assessed as effect on morphological changes at 0.13 to 2 mg/ml by microscopic analysis. It is filed as cell-based. The following applies: dose 0.13-2 mg/ml. The essentials: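 HeLa and L929 cells were examined by microscopy for morphological change after incubation with compound at the MTT-assay concentrations.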
In another data set the test system is L929. Briefly: Cytotoxicity against mouse L929 cells assessed as increase in cell viability at 2 mg/ml measured after 48 hrs by MTT assay. It is filed as cell-based. The following applies: l929, 48 h. The essentials: (§1)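 MTT assay. HeLa or L929 cells were seeded at 1×10^4/well in DMEM with 10% FBS and grown 12 h at 37 °C. They were exposed to 0.13–2 mg/mL compound (DMSO stock) for 48 h, then given 0.5 mg/mL MTT for 3 h at 37 °C. Formazan was dissolved in DMSO and read at 490 nm. Survival % was blank-corrected against the 0.5% DMSO medium control.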

The subject of data set [2] is HeLa. Briefly: Cytotoxicity against human HeLa cells assessed as increase in cell viability at 0.13 to 2 mg/ml measured after 48 hrs by MTT assay relative to control. It is filed as cell-based. To be noted: dose 0.13-2 mg/ml. The essentials:
as §1
In general terms: Tetrazolium dyes change colour on reduction, which living cells bring about.

The subject of data set [3] is HeLa. Description: Cytotoxicity against human HeLa cells assessed as increase in cell viability at 2 mg/ml measured after 48 hrs by MTT assay. It is filed as cell-based. In a few lines: as §1
The target of data set [4] is Metallo-beta-lactamase type 2 (Klebsiella pneumoniae) (UniProt C7C422). Description: Inhibition of wild type N-terminal His6-tagged Klebsiella pneumoniae NDM-1 expressed in Escherichia coli BL21 assessed as loss of zinc ion at enzyme active site leading to formation of compound-intact protein complex after 20 mins by ESI-MS analysis. The essentials: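 Native mass analysis: 20 µM purified NDM-1 plus equimolar compound in 20 mM ammonium acetate, 20 min, then infused into nano-ESI source (spray ~20 min at 150 V). Adduct formation and zinc content were read from protein mass.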
Metallo-beta-lactamase type 2 (Klebsiella pneumoniae), sequence (C7C422 whole entry, the tested form may be a part): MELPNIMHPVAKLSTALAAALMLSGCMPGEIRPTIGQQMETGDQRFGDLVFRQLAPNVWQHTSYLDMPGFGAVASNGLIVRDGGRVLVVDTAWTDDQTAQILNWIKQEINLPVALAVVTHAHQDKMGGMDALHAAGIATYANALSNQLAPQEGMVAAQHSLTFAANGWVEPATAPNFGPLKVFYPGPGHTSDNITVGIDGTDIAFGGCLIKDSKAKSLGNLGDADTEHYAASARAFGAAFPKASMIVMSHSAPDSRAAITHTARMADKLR

Data set [5] shares this target. Description: Binding affinity to denatured N-terminal His6-tagged Klebsiella pneumoniae NDM-1 expressed in Escherichia coli BL21 assessed as formation of compound-intact protein complex by measuring molecular weight measured after 20 mins by ESI-MS analysis. The essentials: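 NDM-1 (20 µM) incubated 20 min with equimolar compound in 20 mM ammonium acetate. Native sample infused by nano-ESI with spray held ~20 min at 150 V. For the denatured sample, an equal volume of acetonitrile with 0.5% formic acid was added before syringe-pump loading at 5 µL/min. Complex formation was read from mass.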

Data set [6] addresses Metallo-beta-lactamase type 2 (Klebsiella pneumoniae, UniProt C7C422). Briefly: Inhibition of wild type N-terminal His6-tagged Klebsiella pneumoniae NDM-1 expressed in Escherichia coli BL21 assessed as inhibition constant using nitrocefin as substrate measured after 30 mins. The essentials: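 1 nM purified His6-NDM-1 was mixed with varying compound concentrations in 50 mM phosphate buffer ± 50 µM ZnSO4 with BSA. Nitrocefin was added at 7× Km and velocity read at 482 nm, in triplicate. ln(% residual activity) versus incubation time gave kobs, which was fitted hyperbolically against concentration for KI and kinact.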

The target of data set [7] is Metallo-beta-lactamase type 2 (Klebsiella pneumoniae) (UniProt C7C422). Description: Time dependent inhibition of wild type N-terminal His6-tagged Klebsiella pneumoniae NDM-1 expressed in Escherichia coli BL21 assessed as residual activity using nitrocefin as substrate. The essentials: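 Purified NDM-1 (residues G36–R270, N-terminal His6, expressed in E. coli BL21), 1 nM, mixed with varying inhibitor concentrations in 50 mM phosphate buffer with or without 50 µM ZnSO4, plus BSA. Nitrocefin at 7×Km was the substrate, read at 482 nm. Residual activity was followed against preincubation time, fitted as pseudo-first-order to give KI and kinact. Triplicate assays.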

Data set [8] has the same target. Briefly: Inhibition of wild type N-terminal His6-tagged Klebsiella pneumoniae NDM-1 expressed in Escherichia coli BL21 assessed as residual activity preincubated for 20 mins by rapid high dilution method relative to control. The essentials: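 Reversibility was tested by rapid high dilution: NDM-1 was preincubated 20 min with compound, then diluted. Residual nitrocefin hydrolysis was compared with an enzyme control lacking compound.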

Data set [9] in a line: Toxicity in Galleria mellonella wax moth larve assessed as mortality at 2 mg/kg cotreated with 2 mg/kg meropenem relative to control. It is filed as organism-based. The following applies: in vivo, read-out: Activity. The essentials: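 G. mellonella larvae (250–300 mg, n=10) infected in the hemocoel at the last left proleg with E. cloacae EL10 at 2.5 × 10^5 CFU/larva in PBS. Treatment was injected at the next left proleg 1 h from inoculation: vehicle, single agents at 10 mg/kg, or combinations at 2+2 or 10+10 mg/kg. Larvae were held at 37 °C and scored every 12 h for 48 h (no response to stimuli = dead). Log-rank test. Three independent experiments.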

A short description of data set [10]: Toxicity in Galleria mellonella wax moth larve assessed as mortality at 10 mg/kg relative to control. It is filed as organism-based. The following applies: in vivo, read-out: Activity.
For data set [11], the system named is Enterobacter cloacae. Briefly: Synergistic antibacterial activity against carbapenem-resistant Enterobacter cloacae isolate 27 harboring CTX-M-3, CTX-M-14, TEM-1 and SHV-12 assessed as fractional inhibitory concentration index in presence of meropenem by CLSI protocol based assay. It is filed as functional. The essentials: (§2)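 FIC index from MICs of compound alone, meropenem alone, and the 1:1 (mass) compound–meropenem combination, read by eye after overnight incubation in a CLSI-based assay. FIC index = MICcombo/MICcpd + MICcombo/MICMem. FIC index ≤0.5 counted as synergy. At least triplicate assays. Clinical NDM-1 isolates for 17-39; E. coli TG1 carrying the IncX3 blaNDM-1 plasmid for 15.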

Data set [12] concerns Escherichia coli. Briefly: Synergistic antibacterial activity against carbapenem-resistant Escherichia coli isolate 06 harboring CTX-M-14, CTX-M-3 and SHV-12 assessed as fractional inhibitory concentration index in presence of meropenem by CLSI protocol based assay. It is filed as functional. In a few lines: as §2
A further data set deals with Klebsiella pneumoniae. Description: Synergistic antibacterial activity against carbapenem-resistant Klebsiella pneumoniae isolate 14 harboring CTX-M-14, KPC-2 and SHV-12 assessed as fractional inhibitory concentration index in presence of meropenem by CLSI protocol based assay. It is filed as functional. The essentials: as §2
The subject of data set [13] is Enterobacter cloacae. Briefly: Potentiation of meropenem-induced antibacterial activity against carbapenem-resistant Enterobacter cloacae isolate 10 harboring CTX-M-14, TEM-1 and SHV-12 assessed as meropenem MIC by CLSI protocol based assay (reference value: 64 ug/ml). It is filed as functional.
Another data set deals with Citrobacter freundii. Briefly: Potentiation of meropenem-induced antibacterial activity against carbapenem-resistant Citrobacter freundii isolate 43 assessed as meropenem MIC by CLSI protocol based assay (Rvb >= 128 ug/ml). It is filed as functional.
Data set [14] has as its system Escherichia coli. Description: Potentiation of meropenem-induced antibacterial activity against carbapenem-resistant Escherichia coli isolate 34 harboring CTX-M-15, TEM-1 and SHV-12 assessed as meropenem MIC by CLSI protocol based assay (reference value: 64 ug/ml). It is filed as functional.
Data set [15] concerns Escherichia coli. Description: Synergistic antibacterial activity against Escherichia coli TG1 transformed with IncX3 plasmid expressing blaNDM-1 assessed as ratio of negative logarithm of fractional inhibitory concentration index to non-hydrogen atom in presence of meropenem incubated for overnight by CLSI protocol based assay. It is filed as functional. To be noted: time 12 hrs. In a few lines: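 In E. coli TG1 carrying the IncX3 blaNDM-1 plasmid, the FIC index was taken from overnight CLSI-based MICs of compound, meropenem and their 1:1 mass mixture, read by eye. Synergistic efficiency = −ln(FIC index) divided by the number of non-hydrogen atoms. At least triplicate assays.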

Data set [16] can be described thus: Covalent inhibition of Escherichia coli NDM-1 using nitrocefin as substrate.

pKi: −log10 of the molar value. Calls of active or inactive are those of the source. The rule behind the calls is not given here.

Metallo-beta-lactamase type 2, sequence (C7C422 whole entry): as the sequence (C7C422 whole entry, the tested form may be a part) above

The pKi is the Ki on a negative log10 scale, so that one unit is a factor of ten. As a reminder, the MIC is the lowest concentration found to suppress growth. With `CC(C)(C)OC(=O)NCCn1[se]c2ccccc2c1=O`, the Activity result is “Non-Toxic” with HeLa [1]; “Non-Toxic” in the data set on L929; 70% in the data set with HeLa [2]; “Non-Toxic” in the data set on HeLa [3]; 26200 Da in data set [5]; 11% in data set [7]. For the same compound, in [8], the Activity is 40%. Moreover, the inhibition entry in data set [4] is “Active”. Also, the pKi in data set [6] is 4.77. The mortality in data set [9] and in [10] was 100% throughout. The “fractional inhibitory concentration index (FICI)” value with Enterobacter cloacae [11] is 0.16; with Escherichia coli [12] it was 0.13; in the data set with Klebsiella pneumoniae it was 0.13. Also, the minimal inhibitory concentration (MIC) in the data set on Enterobacter cloacae [13] came to 8 µg/mL; in the data set with Citrobacter freundii it was 16 µg/mL; in the data set on Escherichia coli [14], 4 µg/mL. For the same compound, in the data set with Escherichia coli [15], the Ratio came to 0.153.

The compound `O=c1c2ccccc2[se]n1-c1ccccc1` [EBSELEN] showed a pKi in [16] of 6.42. In addition, the “fractional inhibitory concentration index (FICI)” value in the data set on Enterobacter cloacae [11] is listed as 2.5; in the data set on Escherichia coli [12], 1; in the data set on Klebsiella pneumoniae it was 2. Also, the MIC stood at 64 µg/mL in the data set with Enterobacter cloacae [13], 32 µg/mL in the data set with Citrobacter freundii and 16 µg/mL in the data set with Escherichia coli [14]. In addition, the Ratio in the data set with Escherichia coli [15] came to 0.043.
